A short description of data set [1]: (§1) Antiproliferative activity against human SW620 cells assessed as inhibition of cell proliferation after 72 hrs by MTT assay. The data set is classed as functional, cell-based, SW-620. In a few lines: (§2)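 Cells grown as monolayers in DMEM with 10% FBS, 2 mM L-glutamine, penicillin/streptomycin, 37 °C, 5% CO2. Seeded at 5000/well on day 0. Compounds added after 24 h as five serial dilutions (0,01 to 100 µM), DMSO ≤0.1%, then 72 h. MTT read-out converted to percentage growth. IC50 by linear regression; quadruplicates in three experiments.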

For a further data set, the system named is BJ. Kind of data set: Antiproliferative activity against human BJ cells assessed as inhibition of cell proliferation after 72 hrs by MTT assay. It is filed as cell-based. The following applies: for inhibition (INH): human. In a few lines:
as §2

Another data set deals with MCF7. Kind of data set: Antiproliferative activity against human MCF7 cells assessed as inhibition of cell proliferation after 72 hrs by MTT assay. It is filed as functional, cell-based. In a few lines: as §2
For a further data set, the system named is HepG2. Kind of data set: Antiproliferative activity against human HepG2 cells assessed as inhibition of cell proliferation after 72 hrs by MTT assay. It is filed as functional, cell-based. The following applies: for IC50: HepG2, 72 h. The gist of the method:
as §2

In the next data set the test system is HeLa. Kind of data set: Antiproliferative activity against human HeLa cells assessed as inhibition of cell proliferation after 72 hrs by MTT assay. It is filed as functional, cell-based. The gist of the method:
as §2

A further data set has as its system SW-620. The data set is described as §1. The data set is classed as functional, cell-based. In a few lines: as §2
The test system of data set [2] is Calf thymus DNA. The data set is described as follows: Binding affinity to calf thymus DNA assessed as change in melting temperature at drug/ base pair ratio of 0.5 by spectrophotometry. It is filed as nucleic-acid assay. The following applies: Bos taurus. In a few lines:
(§3)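 CT-DNA absorbance followed at 260 nm from 20 to 100 °C, rising 1 °C per min, in BPE buffer, with or without compound at drug/base-pair ratio 0.25 or 0.5. Tm taken as midpoint of the hyperchromic transition from first-derivative plots. ΔTm is Tm with compound minus Tm of DNA alone.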

The test system of a further data set is Nucleic Acid. The data set is described as follows: Induction of DNA intercalation in supercoiled pUC19 DNA in presence of human topoisomerase 1 assessed as effect on topoisomerase 1-mediated DNA relaxation at 5 to 50 uM by agarose gel electrophoresis. The data set is classed as nucleic-acid assay. To be noted: Escherichia coli. In a few lines: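 Supercoiled pUC19 incubated with human topoisomerase I and graded compound concentrations. Stopped with SDS/proteinase K. DNA forms resolved on 1% agarose in TBE, 2 h at 120 V, stained post-run with ethidium bromide and viewed under UV. Camptothecin was the topo I poison control.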

Data set [3] has as its target T1, DNA topoisomerase 1 (Homo sapiens) (UniProt P11387).
T1 sequence (whole entry): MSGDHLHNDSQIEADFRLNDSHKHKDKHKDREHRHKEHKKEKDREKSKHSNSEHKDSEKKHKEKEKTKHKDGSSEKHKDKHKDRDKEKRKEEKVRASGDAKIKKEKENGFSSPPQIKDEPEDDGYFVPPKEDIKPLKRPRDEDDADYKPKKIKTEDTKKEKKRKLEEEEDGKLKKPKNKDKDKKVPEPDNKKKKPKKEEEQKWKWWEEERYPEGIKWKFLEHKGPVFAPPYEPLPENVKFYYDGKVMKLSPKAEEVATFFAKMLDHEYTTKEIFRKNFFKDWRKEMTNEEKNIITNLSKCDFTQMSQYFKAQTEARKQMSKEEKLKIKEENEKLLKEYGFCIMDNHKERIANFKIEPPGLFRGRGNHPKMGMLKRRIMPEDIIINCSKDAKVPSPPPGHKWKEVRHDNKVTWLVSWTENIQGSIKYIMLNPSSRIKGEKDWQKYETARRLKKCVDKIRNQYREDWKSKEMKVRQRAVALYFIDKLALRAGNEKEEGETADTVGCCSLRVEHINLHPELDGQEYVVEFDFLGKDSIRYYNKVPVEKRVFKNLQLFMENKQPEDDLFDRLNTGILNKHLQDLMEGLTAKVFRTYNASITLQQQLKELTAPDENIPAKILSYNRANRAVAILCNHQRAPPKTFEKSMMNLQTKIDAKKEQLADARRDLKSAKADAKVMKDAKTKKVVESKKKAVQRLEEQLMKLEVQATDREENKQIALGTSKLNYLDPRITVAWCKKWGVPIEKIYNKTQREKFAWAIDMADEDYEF
Kind of data set: Inhibition of human topoisomerase 1 assessed as topoisomerase poison activity by measuring generation of open circular DNA using supercoiled pUC19 DNA at 5 to 50 uM by agarose gel electrophoresis. The gist of the method: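 Supercoiled pUC19 plasmid was incubated with human topoisomerase I and graded compound concentrations. Reactions were stopped with SDS and proteinase K. DNA forms were resolved on 1% agarose in TBE (2 h, 120 V), post-stained with ethidium bromide and photographed under UV. Poisoning was read as appearance of nicked DNA, with camptothecin as the positive control.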

In data set [4] the test system is Calf thymus DNA. The data set is described as follows: Binding affinity to calf thymus DNA at 50 uM circular dichroism spectroscopy. It is filed as nucleic-acid assay. The following applies: Bos taurus. The gist of the method: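 CD spectra recorded from 480 to 230 nm, 10 mm path, 20 °C, in BPE buffer. CT-DNA (50 µM) incubated with compound rising from 1 to 60 µM or to 80 µM. Compound without DNA served as the control for intrinsic CD.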

The test system of data set [5] is Calf thymus DNA. The data set is described as follows: Binding affinity to calf thymus DNA assessed as change in melting temperature at drug/ base pair ratio of 0.25 by spectrophotometry. It is filed as nucleic-acid assay. To be noted: Bos taurus. The gist of the method:
as §3

Molecules are shown by their SMILES. The source made the active and inactive calls. The calls are words filed in the database; no cut-off is given here.

Take `Nc1ccc(/N=C2\c3ccccc3CN2c2ccc(N)cc2)cc1` [listing 1 of 2 here]: the IC50 in [1] (Homo sapiens, SW-620, 72 h) is > 100 µM; in the data set with BJ (Homo sapiens, BJ, 72 h) it was > 100 µM; in the data set with MCF7 (mcf7), 0.05 µM; in the data set with HepG2, > 100 µM; in the data set on HeLa (Homo sapiens, HeLa, 72 h) it was > 100 µM. Further, in the data set with BJ (bj, 72 h), the “inhibition (INH)” value was “Dose-dependent effect”.

As to `CC(=O)Nc1ccc(/N=C2\c3ccccc3CN2c2ccc(NC(C)=O)nc2)cn1`, the inhibition result in the data set with SW-620, in the data set with MCF7, with HepG2 and in the data set on HeLa was “Dose-dependent effect” in each case. Also, the IC50 is > 100 µM in [1] (Homo sapiens, SW-620, 72 h); > 100 µM in the data set with BJ (Homo sapiens, BJ, 72 h); 16 µM with MCF7 (Homo sapiens, MCF7, 72 h); 30.4 µM in the data set with HepG2; > 100 µM with HeLa (Homo sapiens, HeLa, 72 h). In the data set on Calf thymus DNA [2], the ΔTm is 0 °C. In the data set on BJ (bj, 72 h), the “inhibition (INH)” value is reported as “Dose-dependent effect”. For the same molecule, in the data set on Nucleic Acid, the result was inactive. Further, the inhibition result in data set [3] was “inactive”.

`Cl.Nc1ccc(/N=C2\c3ccccc3CN2c2ccc(N)cc2)cc1`: the IC50 in [1] (sw-620) was 51.1 µM; with BJ (bj), 80.5 µM; in the data set with MCF7 (mcf7), 0.73 µM; in the data set on HeLa (hela), 62.4 µM. Besides, the “inhibition (INH)” value in the data set on BJ (bj, 72 h) was “Dose-dependent effect”.

As to `Nc1ccc(/N=C2\c3ccccc3CN2c2ccc(N)cc2)cc1` [listing 2 of 2 here], the inhibition entry in the data set on SW-620, with MCF7, in the data set with HepG2 and in the data set with HeLa was “Dose-dependent effect” each time. Besides, the ΔTm with Calf thymus DNA [2] amounted to 0 °C. In addition, the result with Nucleic Acid was inactive. In addition, in data set [3], the inhibition result was “inactive”.

For the molecule `CC(C)NC(=N)c1ccc(N2Cc3ccccc3C2=O)nc1.Cl`, the inhibition result in the data set on SW-620, in the data set with MCF7, in the data set with HepG2 and with HeLa was “Dose-dependent effect” throughout. For the same molecule, the IC50 in data set [1] (Homo sapiens, SW-620, 72 h) was 79.9 µM; in the data set on BJ (Homo sapiens, BJ, 72 h) it was 18.1 µM; in the data set on MCF7 (Homo sapiens, MCF7, 72 h), 6.43 µM; in the data set on HepG2 it was 51.5 µM; with HeLa (Homo sapiens, HeLa, 72 h), > 100 µM. Further, the “inhibition (INH)” value in the data set with BJ (bj, 72 h) is listed as “Dose-dependent effect”.

On to `Nc1ccc(/N=C2\c3ccccc3CN2c2ccc(N)nc2)cn1`, for which the inhibition entry with SW-620, in the data set on MCF7, in the data set with HepG2 and with HeLa was “Dose-dependent effect” throughout. Moreover, the IC50 in data set [1] (Homo sapiens, SW-620, 72 h) is > 100 µM; in the data set with BJ (Homo sapiens, BJ, 72 h) it was > 100 µM; with MCF7 (Homo sapiens, MCF7, 72 h), 80.7 µM; in the data set on HepG2 it was 88.9 µM; with HeLa (Homo sapiens, HeLa, 72 h) it was > 100 µM. The “inhibition (INH)” value in the data set with BJ (bj, 72 h) was “Dose-dependent effect”.

With `CC(C)NC(=N)c1ccc(/N=C2\c3ccccc3CN2c2ccc(C(=N)NC(C)C)cn2)nc1.Cl`, the inhibition entry in the data set with SW-620, in the data set with MCF7, in the data set with HepG2 and in the data set with HeLa was “Dose-dependent effect” each time. For the same molecule, the IC50 is > 100 µM in data set [1] (Homo sapiens, SW-620, 72 h); > 100 µM in the data set on BJ (Homo sapiens, BJ, 72 h); > 100 µM in the data set with MCF7 (Homo sapiens, MCF7, 72 h); > 100 µM in the data set with HepG2; > 100 µM in the data set with HeLa (Homo sapiens, HeLa, 72 h). The ΔTm in the data set with Calf thymus DNA [2] was determined as 4.4 °C. For the same molecule, the outcome in the data set on Calf thymus DNA [4] was inactive. The “inhibition (INH)” value in the data set on BJ (bj, 72 h) is given as “Dose-dependent effect”. In addition, the inhibition entry in data set [3] is “inactive”.

On to `CN(C)c1ccc(/N=C2\c3ccccc3CN2c2ccc(N(C)C)cc2)cc1`, for which the inhibition result in the data set on SW-620, in the data set with MCF7, in the data set on HepG2 and with HeLa was “Dose-dependent effect” in each case. For the same molecule, the IC50 in [1] (Homo sapiens, SW-620, 72 h) is > 100 µM; in the data set with BJ (Homo sapiens, BJ, 72 h), > 100 µM; in the data set with MCF7 (Homo sapiens, MCF7, 72 h), 8.99 µM; in the data set on HepG2, 82.3 µM; with HeLa (Homo sapiens, HeLa, 72 h), 92.5 µM. Moreover, in the data set with BJ (bj, 72 h), the “inhibition (INH)” value is on record as “Dose-dependent effect”.

For the molecule `Cl.N=C(N)c1ccc(/N=C2\c3ccccc3CN2c2ccc(C(=N)N)nc2)cn1`, the inhibition entry with SW-620, in the data set on MCF7, in the data set with HepG2 and with HeLa was “Dose-dependent effect” throughout. The IC50 was > 100 µM in data set [1] (Homo sapiens, SW-620, 72 h); > 100 µM with BJ (Homo sapiens, BJ, 72 h); 42.1 µM in the data set on MCF7 (Homo sapiens, MCF7, 72 h); 33.9 µM in the data set with HepG2; 68.8 µM in the data set on HeLa (Homo sapiens, HeLa, 72 h). The results for the ΔTm in the data set on Calf thymus DNA [2] and in the data set with Calf thymus DNA [5] were 14.6 °C and 8.8 °C, respectively. Further, the outcome in the data set with Calf thymus DNA [4] and in the data set with Nucleic Acid was Active. Also, the “inhibition (INH)” value in the data set with BJ (bj, 72 h) is listed as “Dose-dependent effect”. Further, the inhibition result in [3] was “inactive”.

Turning to `N#Cc1ccc(/N=C2\c3ccccc3CN2c2ccc(C#N)nc2)cn1`, the inhibition result in the data set on SW-620, in the data set on MCF7, with HepG2 and with HeLa was “Dose-dependent effect” throughout. In addition, the IC50 in data set [1] (Homo sapiens, SW-620, 72 h) came out at 83.8 µM; in the data set on BJ (Homo sapiens, BJ, 72 h), 9 µM; in the data set on MCF7 (Homo sapiens, MCF7, 72 h), 40.5 µM; with HepG2, 5.51 µM; in the data set with HeLa (Homo sapiens, HeLa, 72 h) it was 4.46 µM. For the same molecule, the “inhibition (INH)” value with BJ (bj, 72 h) was “Dose-dependent effect”.

As to `Cl.N=C(N)c1ccc(N2Cc3ccccc3C2=O)nc1`, the inhibition entry with SW-620, in the data set on MCF7, with HepG2 and in the data set on HeLa was “Dose-dependent effect” each time. In addition, the IC50 in [1] (Homo sapiens, SW-620, 72 h) came to 44.8 µM; in the data set with BJ (Homo sapiens, BJ, 72 h), 15.8 µM; with MCF7 (Homo sapiens, MCF7, 72 h), 35.6 µM; with HepG2, 40.6 µM; with HeLa (Homo sapiens, HeLa, 72 h), 60 µM. In the data set with BJ (bj, 72 h), the “inhibition (INH)” value is “Dose-dependent effect”.

Consider `CC(=O)Nc1ccc(/N=C2\c3ccccc3CN2c2ccc(NC(C)=O)cc2)cc1`, for which the inhibition result with SW-620, with MCF7, with HepG2 and in the data set on HeLa was “Dose-dependent effect” each time. The IC50 in data set [1] (Homo sapiens, SW-620, 72 h) is > 100 µM; with BJ (Homo sapiens, BJ, 72 h), 92.4 µM; in the data set with MCF7 (Homo sapiens, MCF7, 72 h) it was 38.2 µM; in the data set on HepG2, 71 µM; in the data set with HeLa (Homo sapiens, HeLa, 72 h), > 100 µM. Moreover, the “inhibition (INH)” value in the data set on BJ (bj, 72 h) is listed as “Dose-dependent effect”.
